The values that follow come from ChEMBL document CHEMBL1156501, “Ibogaine, a noncompetitive inhibitor of serotonin transport, acts by stabilizing the cytoplasm-facing state of the transporter” (J Biol Chem, 2007).

Calls of active or inactive are those of the source. The calls are words filed in the database; no cut-off is given here.

Series [1] is filed under the species Rattus norvegicus. Kind of series: Inhibition of 2-(aminoethyl)methanethiosulphonate hydrobromide-induced inactivation of rat SERT S277 mutant assessed as drug level causing half maximal protection from inactivation. The essentials: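 Membranes from HeLa cells expressing rat SERT S277C were treated with 50 μM MTSEA plus graded cocaine, ibogaine or 5-HT. After washing, residual [125I]β-CIT binding was measured. The drug concentration giving half-maximal protection from or potentiation of inactivation was fitted by nonlinear regression.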

The subject of series [2] is Sodium-dependent serotonin transporter (Rattus norvegicus), P31652 [G273C]. Kind of series: Effect on 2-(aminoethyl)methanethiosulphonate hydrobromide-induced inactivation of rat SERT G273C mutant assessed as increase in rate constant for inactivation. The essentials:
(§1)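 Membranes from HeLa cells expressing rat SERT cysteine mutants were filter-bound and treated for 10 min with a range of MTSEA concentrations plus 10 μM ibogaine, 5-HT or cocaine. After washing, residual 0.1 nM [125I]β-CIT binding was measured. The MTSEA concentration giving half-maximal inactivation was used to calculate the inactivation rate constant.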

For series [3], the system named is Sodium-dependent serotonin transporter (Rattus norvegicus), P31652 [S277C]. Description: Effect on 2-(aminoethyl)methanethiosulphonate hydrobromide-induced inactivation of rat SERT S277C mutant assessed as increase in rate constant for inactivation. An outline of the steps: as §1
For series [4], the system named is Sodium-dependent serotonin transporter (Rattus norvegicus), P31652 [V281C]. Kind of series: Effect on 2-(aminoethyl)methanethiosulphonate hydrobromide-induced inactivation of rat SERT V281C mutant assessed as increase in rate constant for inactivation. An outline of the steps: as §1
Series [5] deals with Sodium-dependent serotonin transporter (Rattus norvegicus), P31652 [T284C]. Description: Effect on 2-(aminoethyl)methanethiosulphonate hydrobromide-induced inactivation of rat SERT T284C mutant assessed as increase in rate constant for inactivation. The essentials:
as §1

Series [6] has as its system Sodium-dependent serotonin transporter (Rattus norvegicus), P31652 [K272C]. Kind of series: Effect on 2-(aminoethyl)methanethiosulphonate hydrobromide-induced inactivation of rat SERT K272C mutant assessed as increase in rate constant for inactivation. The essentials:
as §1

Series [7] has as its system Sodium-dependent serotonin transporter (Rattus norvegicus), P31652 [T276C]. Kind of series: Effect on 2-(aminoethyl)methanethiosulphonate hydrobromide-induced inactivation of rat SERT T276C mutant assessed as increase in rate constant for inactivation. An outline of the steps:
as §1

The species named for series [8] is Rattus norvegicus. Kind of series: Effect on 2-(aminoethyl)methanethiosulphonate hydrobromide-induced inactivation of rat SERT […] mutant assessed as increase in rate constant for inactivation. The essentials: as §1
In series [9] the test system is Sodium-dependent serotonin transporter (Rattus norvegicus), P31652 [Y107C]. Description: Effect on 2-(aminoethyl)methanethiosulphonate hydrobromide-induced inactivation of rat SERT Y107C mutant assessed as increase in rate constant for inactivation. An outline of the steps: as §1
Series [10] has as its system Sodium-dependent serotonin transporter (Rattus norvegicus), P31652 [S404C]. Kind of series: Effect on 2-(aminoethyl)methanethiosulphonate hydrobromide-induced inactivation of rat SERT S404C mutant assessed as increase in rate constant for inactivation. The essentials: as §1
For series [11], the species on record is Rattus norvegicus. Kind of series: Effect on 2-(aminoethyl)methanethiosulphonate hydrobromide-induced inactivation of rat SERT X5C mutant. An outline of the steps: (§2)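 Membranes from HeLa cells expressing rat SERT X5C or K279C (X5C background) were treated with 2 mM MTSEA plus graded ibogaine. Membranes were washed free of MTSEA and ibogaine, then residual binding was measured with 0.1 nM [125I]β-CIT for 1.5 h at room temperature.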

The species entered for series [12] is Rattus norvegicus. Description: Effect on 2-(aminoethyl)methanethiosulphonate hydrobromide-induced inactivation of rat SERT K279 mutant. An outline of the steps:
as §2

Series [13] has as its target T1, Sodium-dependent serotonin transporter (Homo sapiens, UniProt P31645). Description: Displacement of [125I]beta-CIT from human SERT in human platelet membrane in presence of 5 uM ibogaine. Type of series: cell membranes.
In series [14] the target is T1, Sodium-dependent serotonin transporter.
Series [15] addresses T2, Sodium-dependent serotonin transporter (Rattus norvegicus, UniProt P31652). Kind of series: Inhibition of [3H]5HT uptake at rat SERT expressed in HeLa cells. Type of series: cell-based.
Series [16] concerns the target T2, Sodium-dependent serotonin transporter. Kind of series: Displacement of [125I]beta-CIT from rat SERT expressed in HeLa cells. Type of series: cell-based. In general terms: Loss of bound radioactivity is the signal in a displacement assay; it reports binding, not function.
Compound in series [17]: CC[C@H]1C[C@H]2C[C@H]3c4[nH]c5ccc(OC)cc5c4CCN(C2)[C@@H]13
Kind of series: (§3) Inhibition of [3H]5HT transport at rat SERT expressed in pig LLC-PK1 cells at 5 uM. Type of series: cell-based. An outline of the steps:
(§4)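 LLC-PK1 cells stably expressing rat SERT were grown as monolayers. Uptake of [3H]5-HT at varied concentrations was measured for 5 min with or without 5 μM ibogaine. Nonspecific uptake was defined with 100 μM cocaine. Km and Vmax were fitted, with an Eadie-Hofstee plot also shown.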

Compound in series [18]: COC(=O)[C@H]1[C@@H](OC(=O)c2ccccc2)C[C@@H]2CC[C@H]1N2C
The series is described as §3. Format: cell-based. An outline of the steps:
as §4

T1 sequence (P31645 whole entry): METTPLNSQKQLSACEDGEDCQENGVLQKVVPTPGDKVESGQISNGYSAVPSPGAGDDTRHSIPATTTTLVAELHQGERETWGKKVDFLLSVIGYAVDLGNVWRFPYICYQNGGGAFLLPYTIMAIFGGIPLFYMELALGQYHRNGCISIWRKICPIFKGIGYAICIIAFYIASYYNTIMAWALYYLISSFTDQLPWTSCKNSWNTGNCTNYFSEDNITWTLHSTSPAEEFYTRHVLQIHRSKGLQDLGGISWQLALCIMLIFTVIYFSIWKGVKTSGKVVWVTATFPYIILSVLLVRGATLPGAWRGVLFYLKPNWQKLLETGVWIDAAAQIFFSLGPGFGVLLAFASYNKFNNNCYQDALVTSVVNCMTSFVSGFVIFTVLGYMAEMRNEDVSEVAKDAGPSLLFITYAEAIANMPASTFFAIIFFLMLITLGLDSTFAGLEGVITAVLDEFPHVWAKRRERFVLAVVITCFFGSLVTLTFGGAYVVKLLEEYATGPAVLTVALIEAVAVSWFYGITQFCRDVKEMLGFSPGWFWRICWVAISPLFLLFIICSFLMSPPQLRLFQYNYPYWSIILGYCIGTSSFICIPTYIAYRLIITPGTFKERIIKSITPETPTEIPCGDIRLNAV

Consider `COC(=O)[C@H]1[C@@H](OC(=O)c2ccccc2)C[C@@H]2CC[C@H]1N2C`, for which the Activity in the series listed under Rattus norvegicus [1] is 0.58 µM.

Regarding `NCCc1c[nH]c2ccc(O)cc12`, in the series listed under Rattus norvegicus [1], the Activity came to 0.68 µM. The result (in series [2]; in [3]; in series [4]; in [6]; in series [7]; in the series filed under Rattus norvegicus [8]) was Active. Also, the result in series [9] and in [10] was Active. In [5], the result was inactive.

Take `CC[C@H]1C[C@H]2C[C@H]3c4[nH]c5ccc(OC)cc5c4CCN(C2)[C@@H]13`: the Activity in the series filed under Rattus norvegicus [1] turned out to be 0.98 µM. In addition, the result in the series filed under Rattus norvegicus [11] and in the series listed under Rattus norvegicus [12] was inactive. Besides, the result in series [2], in series [3], in series [4], in series [5], in [6] and in [7] was Active. The outcome (in the series listed under Rattus norvegicus [8]; in series [9]; in series [10]) was Active.

Broadly, the Kd is the equilibrium constant for the complex coming apart. In the case of `COC(=O)[C@H]1[C@@H](c2ccc(I)cc2)C[C@@H]2CC[C@H]1N2C`, the Kd in [13] worked out at 2.82 nM; in series [14], 0.88 nM.

In general, IC50 refers to the concentration that inhibits the measured activity by half. Read a high IC50 as weaker potency in that assay. For the molecule `CC[C@H]1C[C@@H]2C[C@H]3c4[nH]c5ccc(OC)cc5c4CCN(C2)[C@@H]13` [IBOGAINE], the IC50 in series [15] turned out to be 6300 nM; in series [16], 2500 nM.

B1: Sodium-dependent serotonin transporter (Rattus norvegicus), P31652 (protein)
chain: METTPLNSQKVLSECKDREDCQENGVLQKGVPTTADRAEPSQISNGYSAVPSTSAGDEASHSIPAATTTLVAEIRQGERETWGKKMDFLLSVIGYAVDLGNIWRFPYICYQNGGGAFLLPYTIMAIFGGIPLFYMELALGQYHRNGCISIWRKICPIFKGIGYAICIIAFYIASYYNTIIAWALYYLISSLTDRLPWTSCTNSWNTGNCTNYFAQDNITWTLHSTSPAEEFYLRHVLQIHQSKGLQDLGTISWQLTLCIVLIFTVIYFSIWKGVKTSGKVVWVTATFPYIVLSVLLVRGATLPGAWRGVVFYLKPNWQKLLETGVWVDAAAQIFFSLGPGFGVLLAFASYNKFNNNCYQDALVTSVVNCMTSFVSGFVIFTVLGYMAEMRNEDVSEVAKDAGPSLLFITYAEAIANMPASTFFAIIFFLMLITLGLDSTFAGLEGVITAVLDEFPHIWAKRREWFVLIVVITCVLGSLLTLTSGGAYVVTLLEEYATGPAVLTVALIEAVAVSWFYGITQFCSDVKEMLGFSPGWFWRICWVAISPLFLLFIICSFLMSPPQLRLFQYNYPHWSIVLGYCIGMSSVICIPTYIIYRLISTPGTLKERIIKSITPETPTEIPCGDIRMNAV
One may read the Km as the substrate concentration at which the rate is half of its maximum. For orientation: Vmax means the top rate of the reaction or transport when substrate is in excess. Take B1: in [17], the Km worked out at 0.17 µM and the Vmax was 14 pmol/min/mg. Moreover, in series [18], the Km was 0.2 µM and the Vmax was 35.7 pmol/min/mg.
